Shown are actives, neighbours in structure and some others; about 1.9% of the full set was active somewhere.
TbHK1 inh: Trypanosoma brucei hexokinase 1 inhibitors, primary screen, biochemical, G6PDH-coupled NADH absorbance, MLSCN library. inhibition, % at 10 µM. hit rate 0.11% among 220,000. hexokinase 1 [Trypanosoma brucei]. AID 1430, 2008. recombinant TbHK1, G6PDH-coupled NADH A340;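 active = inhibition of 50% or more in the single-dose primary screen; inactive = inhibition below 50%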
MT stabilize HCS: microtubule stabilizers in HeLa cells, primary screen, imaging, high-content imaging. HeLa tubulin immunostaining HCS, 24 h; share of cells brighter than vehicle mean+2SD. hit rate 0.83% among 200,000. AID 2205, 2009. % tubulin-high responders, % at 10 µM;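 active = plate Z-score above 3 for both tubulin-high and condensed-nucleus cell shares, with cell loss under 80%, at 10 µM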;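 also: anti alpha tubulin signal scored within the nucleus-defined area of each cell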
Autophagy HCS: autophagy modulators in MEF cells, primary screen, imaging, high-content, MEF GFP-LC3. calls only at 10 µM (by protocol). MEF GFP-LC3 puncta imaging; test concentration mostly 10 µM. AID 463193, 2010. hit rate 0.98% among 190,000;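 active = percentage of spot-positive cells more than 3 SD above its plate mean, without a fluorescence outlier flag or 80% toxicity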
Insulin prom up: insulin promoter activators in MIN6 cells, imaging, high-content screening, mouse beta cells. z-score at 5 µM. AID 1625, 2009. hit rate 0.3% among 190,000. MIN6 insulin promoter-GFP reporter; stronger effect = higher value;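 active = z-score above 3 at 5 µM with at least 500 cells counted in the well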
b-catenin transl: modulators of beta-catenin nuclear translocation, primary screen, imaging, HeLa cells, immunofluorescence, high-content; nuclear translocation activity, % at 5 µM; hit rate 0.3% among 190,000; AID 1665, 2009;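 active = nuclear translocation activity above 50% at 5 µM, with a well cell count of 50 or more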;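 also: per-cell ratio of nuclear to cytoplasmic median beta-catenin stain intensity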
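Signal – beta-catenin immunofluorescence imaging with DAPI · Test system – human HeLa cell line · Dosing – 5 µM primary single dose, 0.1% DMSO, 0.02–20 µM confirmation series · Measure – % activation, nuclear-to-cytoplasmic median beta-catenin signal ratio per cell · Incubation – 24 h compound exposure at 37°C, 5% CO2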
A number is an active result; n = inactive; u = inconclusive; x = no result given; + = active, no number.

SMILES	TbHK1 inh	MT stabilize HCS	Autophagy HCS	Insulin prom up	b-catenin transl
O=C1S/C(=C\c2ccc(N3CCOCC3)o2)C(=O)N1c1ccccc1	n	n	+	x	n
COC(=O)c1c(-c2ccccc2)c[nH]c1C	n	x	x	n	n
O=C(/C=C/c1ccco1)NC(=S)Nc1nc(-c2ccc(Cl)cc2)cs1	n	12.4	n	n	n
CC(C)(C)n1nc2c(c1NC(=O)c1ccccc1F)CS(=O)C2 (configuration not stated)	n	n	+	n	n
CCOc1cc(NC(=S)NCCCN2CCOCC2)c(OCC)cc1NC(=O)c1cccs1	n	n	+	n	n
COCCCN(C(=S)NC(=O)C12CC3CC(CC(C3)C1)C2)c1c(N)n(Cc2ccccc2)c(=O)[nH]c1=O	n	n	n	n	n
O=C(c1ccc([N+](=O)[O-])cc1)N(Cc1ccc(Cl)cc1)N1C(=O)CCCC1=O	n	n	+	n	x
CCOC(=O)C1CCCN(C(=O)c2cn(C)c3ccc(S(=O)(=O)N(C)C)cc3c2=O)C1 (configuration not stated)	n	n	+	n	n
Cc1ccc(C(=O)NCCOc2cccc3cccnc23)cc1Cl	n	n	n	n	n
CC(=O)N(c1ccc(C)cc1)S(=O)(=O)c1ccc(Cl)cc1	n	n	n	n	n
CCOc1ccccc1CNC(=O)c1cn(C)c(=O)c2c1c1ccccc1n2C	n	n	n	x	n
COc1ccc(-c2cc(-c3ccc(OC)cc3)nc(-c3ccc4c(c3)NC(=O)CO4)c2)cc1	n	n	+	n	n
CCc1ccc(-c2ccc(SCC(=O)NCC3CCCO3)nn2)cc1 (configuration not stated)	n	n	n	n	n
CCOc1ccc(C)cc1-n1nc2ccccc2n1	n	n	n	n	n
CC(C)N(Cc1ccccc1)C(=O)CSc1nccn1C	n	n	+	n	n
c1cnc(N2CCN(c3ncnc4c3oc3ccccc34)CC2)nc1	x	x	x	n	n
Cc1cccc(/C=C/C(=O)c2ccc(NC3=NCCCS3)cc2)c1	n	n	n	n	n
O=C1OCC2OC(O)C(O)C(O)C2OC(=O)c2cc(O)c(O)c(O)c2-c2c(O)c(O)c3oc(=O)c4c(c(O)c(O)c5oc(=O)c2c3c54)-c2c1cc(O)c(O)c2O (configuration not stated)	53.9	x	x	n	n
O=C(c1c(Cl)nc2sccn12)N1CCN(c2cccc(Cl)c2)CC1	n	19.0	n	x	112.0
Cc1cc(C)c2oc(C(=O)Nc3ccc(S(=O)(=O)N4CCCC(C)C4)cc3)cc(=O)c2c1 (configuration not stated)	n	n	n	n	n
COc1ccccc1C(=O)N1CCN(c2cccc(Cl)c2)CC1	n	31.1	n	x	56.4
CNCCCCOc1ccc(C(C)(C)C)cc1Cl	n	n	n	n	n
COc1ccc(S(=O)(=O)Cc2ccc(C(=O)N3CCN(c4cccc(C)c4)C(C)C3)o2)cc1 (configuration not stated)	n	24.0	n	n	x
CN(C)c1ccc(/C=C2/SC(=O)N(CCN=C3NS(=O)(=O)c4ccccc43)C2=O)cc1	n	n	n	n	n
COc1ccc(N(C)C2=NS(=O)(=O)c3ccccc32)cc1	n	49	n	x	n
SMILES	TbHK1 inh	MT stabilize HCS	Autophagy HCS	Insulin prom up	b-catenin transl
Cc1ccc(OCC(=O)N/N=C\c2c(C)n(C)c3ccccc23)c([N+](=O)[O-])c1	n	46.6	n	n	n
COc1ccccc1NC(=S)N1CC(C)OC(C)C1 (configuration not stated)	n	n	n	n	n
Cc1ccccc1OCC(=O)NNC(=O)Nc1ccc(Cl)cc1	n	n	n	n	75.7
O=C(CS(=O)(=O)c1c[nH]c2ccccc12)N1CCCCCC1	n	n	n	n	n
Cc1c(Cl)cccc1NC(=O)C(=O)NNC(=O)c1ccccc1F	n	n	n	n	n
CCOc1ccc(S(=O)(=O)Oc2ccc3ccccc3c2)cc1	n	16.7	n	n	n
CCOC(=O)N1CCN(C(=O)c2ccccc2-c2ccccc2)CC1	n	32.1	n	n	n
COc1ccc2c(c1)C1C=CCC1C(c1cc3c(cc1Br)OCO3)N2 (configuration not stated)	n	38.5	n	x	x
COc1ccccc1/C=C/C(=O)OCC(=O)Nc1cc(C(F)(F)F)ccc1N1CCOCC1	n	19	n	n	n
Cc1nc2ccccc2c2c1CC(C(C)(Cl)Br)O2 (configuration not stated)	n	x	x	u	n
O=c1oc2c(CN3CCCCC3)c(O)ccc2cc1-c1nc2ccccc2[nH]1	x	x	x	3.57	n
Cc1ccc(-c2csc(-c3c[nH]c4ccccc34)n2)c(C)c1	n	37.1	n	n	n
CCC(CO)[n+]1c(C)cc(/C=C2\Sc3ccccc3N2Cc2ccccc2)cc1C (configuration not stated)	n	n	+	u	n
CCn1c(SCC(=O)c2ccccc2)nc2sc3c(c2c1=O)CCN(C)C3	n	x	x	n	n
COc1ccc(-c2noc(-c3cccs3)n2)cc1OC	n	x	x	n	n
CCCC(=O)Nc1ccc2oc(-c3cncc(Br)c3)nc2c1	n	n	n	n	n
CC(C(=O)Nc1ccc2c(c1)OCCO2)N(C)Cc1c(F)cccc1Cl (configuration not stated)	n	n	+	n	n
COC(=O)c1ccc(Nc2cc(C)nc3ccccc23)cc1	n	x	x	n	79
COc1ccc(COc2cc(-c3cccc(OC)c3)nc3ccc(NC(=O)c4ccc(N(C)C)cc4)cc23)cc1	n	20	n	n	x
O=C(COC(=O)c1ccccc1O)Nc1cc([N+](=O)[O-])ccc1Cl	n	x	x	n	n
Cc1cc(C)cc(OCc2nc3ncc(Br)cc3[nH]2)c1	n	34.4	+	x	x
CCN(CC)c1cc(C)c2cc(NC(=O)c3cccs3)ccc2n1	n	n	+	n	n
COc1ccccc1C1CCN(c2cc(O)ccc2[N+](=O)[O-])CC1	n	x	x	n	n
Cn1ccnc1C(=O)c1cc(SCC(=O)NCc2ccccc2)nc2ccccc12	n	16.3	n	n	n
N#CCOc1nc(N2CCOCC2)nc(N2CCOCC2)n1	n	n	n	n	n
SMILES	TbHK1 inh	MT stabilize HCS	Autophagy HCS	Insulin prom up	b-catenin transl
O=C(NCc1csc(-c2cccs2)n1)C1CCCCC1	n	x	x	x	n
Cc1onc(-c2ccccc2Cl)c1C(=O)N1CCN(c2cccc(Cl)c2)CC1	n	20.2	n	n	x
CCCn1c(=NC(=O)c2ccco2)c(C(=O)OCC)cc2c(=O)n3ccccc3nc21	n	n	n	n	n
COc1ccc(C(=O)N(CN2CCCC2=O)c2ccc(C)cc2)cc1	n	n	n	3.42	n
Cc1cccc(N2CCN(C(=O)c3ccncc3)CC2C)c1 (configuration not stated)	n	n	n	n	n
Cc1ccccc1N1CCN(C2=NC(=O)/C(=C\c3cccs3)S2)CC1	n	9.4	n	n	n
COC(=O)c1sc2cc([N+](=O)[O-])cc(SCC(C)C)c2c1N	n	n	+	u	n

Source: PubChem
